Assay outcomes (PubChem)
UPR XBP1 act: activators of adaptive arm of unfolded protein response (XBP1); AID 463104; CHO-XBP1 luciferase reporter, IRE1-XBP1 UPR activation, luminescence; percent of tunicamycin response, DMSO as zero; 330,000 tested, 0.33% active; activation, % at 20 µM;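 active = versus positive control, 20 µM dose yields 30% or more activation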;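 note: 100% = tunicamycin at 10 µg/mL and 0% = DMSO only wells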
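Assay system: IRE1-XBP1 luciferase reporter CHO line. Input: 1000 cells/well. Buffer or medium: F12 with 10% serum. Doses: 20 µM, 1% DMSO. Times: overnight seeding at 37 °C, 6 h compound treatment at 37 °C. Technique: Steady-Glo luciferase glow luminescence, 10 min after reagent addition.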
Tb MetRS inh: Trypanosoma brucei MetRS inhibition. 360,000 tested, 0.4% active. purified T. brucei MetRS, ATP depletion, Kinase-Glo luminescence. AID 624268. inhibition, % at 11.9 µM;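 active = inhibition above a per-plate cutoff of the control wells' mean inhibition plus 3 SD, cut at about 5.5% in these data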;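 note: 0% = DMSO wells median and 100% = median of wells with control inhibitor compound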
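Dosing: 11.9 µM compound single dose, 0.9% DMSO; Assay system: purified T. brucei MetRS enzyme; Measured by: Kinase-Glo luciferase luminescence reporting remaining unconsumed ATP; Schedule: 15 min plus 2 h at 25 °C.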
UPR CHOP act: activators of apoptotic arm of unfolded protein response (CHOP) | CHO-CHOP luciferase reporter, UPR activation, luminescence; percent of tunicamycin response over DMSO baseline | activation, % at 10 µM | 330,000 tested, 0.34% active | AID 449763;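 active = at 10 µM dose, activation of 40% or more, normalized to positive control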;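 note: 100% = tunicamycin at 10 µg/mL and 0% = DMSO alone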
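Assay system: CHO-CHOP cells, stable luciferase reporter of PERK-eIF2a-CHOP signalling / Buffer or medium: F12 plus 10% serum / Compound dosing: one dose, 10 µM in 0.5% DMSO / Times: 6 h compound treatment, 37 °C / Technique: luciferase luminescence / Read-out: % reporter activation, DMSO baseline versus tunicamycin full activation / Benchmarks: tunicamycin and DMSO controls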
V-ATPase pH: regulators of yeast V-ATPase proton transport | S. cerevisiae, pHLuorin cytosolic pH fluorescence | response, % at 10 µM | 350,000 tested, 0.37% active | AID 504577; in the data active = response mostly above about 7.3%, no sharp cut-off; inactive = mostly below about 5.4%; note: actives read high
CHOP inh: blocks CHOP induction under ER stress. 220,000 tested, 3.8% active. CHO-K1 CHOP-promoter luciferase, tunicamycin-induced, 15-18 h. inhibition, % at 10 µM. AID 2732;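 active = compounds that reduced the stress-induced luciferase reporter signal by more than about 70% of percent inhibition, limit read from the data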;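 note: 0% = tunicamycin plus vehicle and 100% = wells without tunicamycin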
Tb MetRS conf: confirmation of Trypanosoma brucei MetRS inhibitors | shares compounds with Tb MetRS inh | T. brucei MetRS enzyme, luminescence (ATP depletion) | inhibition, % at 11.9 µM | 1,400 tested, 93% active | AID 624412; in the data active = inhibition above about 7%
Jurkat cytotox: kills Jurkat cells in T. brucei MetRS counterscreen | inhibition, % at 8.3 µM | Jurkat cells viability, ATP luminescence | AID 624413 | shares compounds with Tb MetRS inh | 1,400 tested, 12% active; in the data active = inhibition above about 15%;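 note: 0% = vehicle and 100% = reference inhibitor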
Tb MetRS inh FP: T. brucei MetRS inhibition, orthogonal assay. shares compounds with Tb MetRS inh. purified T. brucei MetRS, fluorescence polarization. inhibition, % at 11.9 µM. 1,400 tested, 44% active. AID 651607; in the data active = inhibition above about 17%;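 note: 0% = vehicle wells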
* hit, by the source's call; . = no result given. The entries come from a sample that favours hits as a whole.

SMILES | UPR XBP1 act | Tb MetRS inh | UPR CHOP act | V-ATPase pH | CHOP inh | Tb MetRS conf | Jurkat cytotox | Tb MetRS inh FP
CC(C)c1c(O)ccc2c1CC[C@H]1C(C)(C)CCC[C@]21C | . | -1 | . | -7 | . | . | . | .
O=C(CNc1cc(S(=O)(=O)N2CCOCC2)ccc1N1CCCC1)Nc1ccc(Cl)cc1 | . | 48* | . | 3 | . | 65* | 3 | 35*
OCCNc1nc(Nc2cccc(O)c2)nc2ccccc12 | 15 | 18* | 0 | 1 | -13 | 44* | 2 | 14
COc1ccc(/C=C2\SC(=O)N=C2N)cc1 | 3 | 22* | 6 | 0 | 31 | 67* | 1 | 37*
Cc1ccc(NC(=O)Cn2nnc(-c3ccccc3NC(=O)c3cccs3)n2)cc1 | 5 | 0 | 2 | -4 | . | . | . | .
CNC(=S)NNC(=O)c1cc(-c2cccnc2)nc2ccccc12 | -2 | -1 | 1 | 2 | . | . | . | .
CCC[C@H]1CN(Cc2cccnc2)C(=O)[C@@H]1CC(=O)Nc1ccc(Br)cc1 | . | 72* | . | 0 | . | 87* | -4 | 61*
O=C(c1ccncc1)c1ccc(N2CCN(C3CC(=O)N(Cc4ccccc4)C3=O)CC2)cc1 (stereo not drawn) | -5 | 15* | 0 | 4 | 10 | 28* | 13 | 6
O=C(N/N=C/c1ccc(OC(F)F)cc1OC(F)F)c1ccc(Br)cc1 | 1 | -1 | -2 | 1 | 34 | . | . | .
OCC1(CCOc2ccccc2)CCN(Cc2nc3ccc(F)cc3[nH]2)CC1 | -1 | 7.5* | 2 | -1 | 4 | 21* | 2 | 0
Cn1c(=O)c2ncn(CC(=O)Nc3ccc(N4CCOCC4)cc3)c2n(C)c1=O | 0 | 0 | -2 | -3 | 12 | . | . | .
Cc1ccc2cc(CN(Cc3nnnn3C3CCCCC3)CC3CCCO3)c(=O)[nH]c2c1 (stereo not drawn) | -1 | -1 | 3 | -1 | 11 | . | . | .
O=C(O)CCCn1c(O)c(C=C2N=c3ccccc3=N2)sc1=S | -1 | 29* | 3 | -2 | 30 | 44* | 9 | 20*
CCc1ccc(CN(C)C(=O)CCc2nnc(CCc3ccccc3OC)o2)nc1 | 1 | 0 | 2 | 1 | 17 | . | . | .
Cn1nc(C(F)(F)F)c(-c2ccc(Br)cc2)c1NC(=O)Nc1ccc(F)cc1F | -3 | 25* | 1 | 2 | 77* | 54* | 15 | 31*
COc1ccc(OC)c(NC(=O)CN(c2ccc(C(C)C)cc2)S(=O)(=O)c2c(C)noc2C)c1 | -3 | 0 | 4 | 4 | 55 | . | . | .
CC(=O)Nc1ccccc1OCC(=O)NC(C)c1ccccc1 (stereo not drawn) | 0 | -1 | -2 | 3 | 18 | . | . | .
Cc1c(-c2ccc(Br)cc2)nc2ccccn12 | 2 | 12* | 4 | -1 | 34 | 23* | 0 | 13
COc1ccccc1C(=O)N/C(=C\c1ccc2c(c1)OCO2)C(=O)NCCc1nc2ccccc2[nH]1 | -5 | 8.8* | -2 | 1 | 20 | 16* | 10 | 5
CSc1nc2ccccc2n1CC(=O)Nc1ccccc1 | 4 | 0 | -1 | 2 | 21 | . | . | .
CCCC(C(=O)O)n1c(O)c(C=C2N=c3ccccc3=N2)sc1=S (stereo not drawn) | -3 | 5.8* | -1 | 2 | 4 | 33* | -6 | 10
O=c1[nH]c2cc3ccccc3cc2nc1-c1nnnn1Cc1ccccc1 | . | 22* | . | . | . | 38* | 9 | 18*
CC(C)(C)C1c2[nH]c3ccccc3c2CCN1Cc1cccc(OCCO)c1 (stereo not drawn) | -3 | 9.1* | 0 | -3 | 3 | 7.1* | 3 | 6
Clc1ccc2nc(-c3ccc(Cl)nc3)[nH]c2c1 | 10 | 25* | 9 | 0 | . | 46* | 15* | 22*
CCCCN(CC)CCCNC(=O)C1CCN(c2ncnc3c2sc2cccc(F)c23)CC1 | 1 | 0 | 3 | -1 | 16 | . | . | .
SMILES | UPR XBP1 act | Tb MetRS inh | UPR CHOP act | V-ATPase pH | CHOP inh | Tb MetRS conf | Jurkat cytotox | Tb MetRS inh FP
COc1ccc(-c2ccnc3c(Br)c(C)nn23)cc1 | 3 | 0 | -1 | 4 | . | . | . | .
CCN=C1NN=C(c2cc(C)n(CCc3ccccc3)c2C)CS1 | . | -2 | . | 2 | 16 | . | . | .
O=C(NCCc1ccncc1)Nc1ccc(Cl)cc1 | -1 | 6.2* | 1 | -1 | 5 | 14* | -1 | 0
CCNC(=O)C1OC(n2cnc3c(NCc4ccccc4)ncnc32)C(O)C1O (stereo not drawn) | . | . | . | . | -7 | . | . | .
CSc1nc2ccc(NC(=O)c3ccccn3)cc2s1 | -12 | 1 | -3 | 3 | . | . | . | .
CN(C)CCSc1nnc(-c2ccccc2)o1 | 0 | -1 | -1 | 7 | 17 | . | . | .
O=C(Cn1c(/C=C/c2ccccc2)nc2ccccc21)Nc1ccc(F)cc1 | -1 | 32* | 8 | 2 | 31 | 55* | 8 | 39*
c1ccc2c(CCNc3ncnc4nc[nH]c34)cccc2c1 | -1 | 43* | 2 | -3 | 44 | 58* | 10 | 35*
O=C(NCCc1ccc(Cl)cc1)Nc1ccc(Cl)cc1 | -1 | 71* | 3 | 2 | -12 | 69* | 4 | 55*
Cc1cc(C)c(C)c(S(=O)(=O)Nc2cccc(-n3cnnn3)c2)c1C | -4 | 7.3* | 0 | 1 | . | 17* | 9 | 6
COc1ccc(NC(=O)CN(C)C(=O)c2ccc3c(c2)NC(=O)CS3)cc1 | -1 | 7.9* | -1 | -1 | . | 33* | -8 | 6
O=c1cc(CSc2ccc(Cl)cc2)[nH]c2[nH]n(-c3ccccc3)c(=O)c12 | 0 | 8.5* | -1 | 1 | -9 | 26* | 17* | 7
Cc1ccc(NC(=O)CCNS(=O)(=O)c2ccc(Br)s2)cc1 | -4 | 18* | -3 | 4 | . | 40* | -1 | 24*
O=C(CNc1cc(S(=O)(=O)N2CCOCC2)ccc1NCC1CCCO1)Nc1cccc(F)c1 (stereo not drawn) | -6 | 14* | 0 | -10 | . | 9.1* | -2 | 5
Fc1ccc(N2N=C(c3cccs3)CC2c2ccccc2)cc1 (stereo not drawn) | 1 | 0 | 2 | 0 | 23 | . | . | .
Cc1c(C(=O)N2CCCC2)c(S(=O)(=O)Nc2cccc(Br)c2)c(C)n1C | -6 | 0 | -2 | 0 | . | . | . | .
COc1cc(C(=O)N=c2sc3ccccc3n2C)cc(OC)c1OC | 13 | 0 | 5 | -1 | -9 | . | . | .
CC(=O)Cc1nnn(-c2cc(C)on2)n1 | -3 | . | -1 | . | -7 | . | . | .
Clc1ccc(OCCCN2CCCCC2)c(Br)c1 | 3 | 17* | 4 | 3 | 20 | 28* | 3 | 11
Cc1ccc(-c2nc(NCc3ccco3)c3ccccc3n2)cc1 | 0 | 0 | 1 | -3 | 20 | . | . | .
